Test results taken from ChEMBL document CHEMBL1154682, “Discovery of novel benzoxazinones as potent and orally active long chain fatty acid elongase 6 inhibitors” (J Med Chem, 2009).

Key:
[1] = molecular target: T1, Very long chain fatty acid elongase 6 (Mus musculus, UniProt Q920L5); assay: Inhibition of mouse ELOVL6 expressed in Pichia pastoris using palmitoyl-CoA by long chain fatty acyl-CoA elongation assay
T1 sequence (Q920L5 whole entry): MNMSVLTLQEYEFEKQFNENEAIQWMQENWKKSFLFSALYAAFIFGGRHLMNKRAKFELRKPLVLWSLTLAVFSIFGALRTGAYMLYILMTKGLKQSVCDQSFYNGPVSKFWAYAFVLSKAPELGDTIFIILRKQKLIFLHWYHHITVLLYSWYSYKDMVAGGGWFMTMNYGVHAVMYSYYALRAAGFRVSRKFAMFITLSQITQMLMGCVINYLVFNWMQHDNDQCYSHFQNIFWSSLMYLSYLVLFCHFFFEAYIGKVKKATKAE
In short: (§1)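 Microsomes (3 μg) from Pichia pastoris SMD1168 expressing FLAG-tagged human or mouse ELOVL6 were incubated 1 h at 37 °C in 100 mM potassium phosphate pH 6.5 with 40 μM palmitoyl-CoA, 20 μM malonyl-CoA plus [14C]-malonyl-CoA, 500 μM NADPH, 200 μM BSA and 1 μM rotenone. DMSO was 1.0% final. After HCl hydrolysis, filter-retained 14C was counted. IC50 came from nonlinear regression on % of control.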

[2] = molecular target: T1, Very long chain fatty acid elongase 6; assay: Inhibition of ELOVL6 in mouse H2.35 cells assessed as elongation index; type: cell-based
In short: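 Subconfluent mouse hepatoma H2.35 cells were kept at 33 °C in DMEM with 200 nM dexamethasone and 4% FBS. Lipids were hydrolysed in NaOH at 70 °C, and fatty acids extracted and quantified by radio-HPLC. Elongation index = (C18:0 + C18:1) / (C16:0 + C16:1).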

[3] = molecular target: T2, Very long chain fatty acid elongase 6 (Homo sapiens, UniProt Q9H5J4); assay: Inhibition of human ELOVL6 expressed in Pichia pastoris using palmitoyl-CoA by long chain fatty acyl-CoA elongation assay; in short: as §1
T2 sequence (Q9H5J4 whole entry): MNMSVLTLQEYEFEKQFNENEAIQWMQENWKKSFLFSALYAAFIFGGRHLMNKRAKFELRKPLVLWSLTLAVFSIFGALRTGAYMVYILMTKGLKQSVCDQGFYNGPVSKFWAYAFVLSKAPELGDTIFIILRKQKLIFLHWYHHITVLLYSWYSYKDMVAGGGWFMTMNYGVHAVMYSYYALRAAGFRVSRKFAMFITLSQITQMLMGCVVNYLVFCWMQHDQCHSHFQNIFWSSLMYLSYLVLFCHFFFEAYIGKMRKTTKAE

[4] = Unbound fraction in C57BL/6N mouse plasma; type: ADME, cell-free
In short: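 Equilibrium dialysis was run with C57BL/6N mouse plasma adjusted to pH 7.4 and spiked with 1 μM compound, dialysed against PBS for 6 h at 37 °C. Both sides were analysed by LC-MS/MS. Unbound fraction = Cf/Cp × 100. Mean of n = 3.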

Row | SMILES | IC50 [1] [nM] | IC50 [2] [nM] | IC50 [3] [nM] | fraction unbound [4]
1 | O=C1Nc2ccc(-c3cn[nH]c3)cc2C(CNC(=O)c2ccc(F)cc2)(C(F)(F)F)O1 (single isomer, unassigned; (+)) | 20 | 50 | – | –
2 | O=C(Nc1ccc(F)cc1)OCC1(C2CC2)OC(=O)Nc2ccc(Cl)cc21 (stereo not given) | – | – | 1410 | –
3 | CC1(COC(=O)Nc2ccc(F)cc2)OC(=O)Nc2ccc(Cl)cc21 (stereo not given) | – | – | 1360 | –
4 | O=C1Nc2ccc(-n3cccn3)cc2C(CNC(=O)c2ccc(F)cc2)(C(F)(F)F)O1 (single isomer, unassigned; (+)) | 29 | 58 | – | –
5 | O=C(Nc1ccc(F)cc1)OCC1(C(F)(F)F)OC(=O)Nc2ccc(Cl)cc21 (stereo not given) | – | – | 142 | –
6 | O=C(NCC1(C(F)(F)F)OC(=O)Nc2ccc(Cl)cc21)Nc1ccc(F)cc1 (single isomer, unassigned; (-)) | 31 | 377 | – | 0.005
